The text below walks through data of ChEMBL document CHEMBL4321807, “Cyanine-Gemcitabine Conjugates as Targeted Theranostic Agents for Glioblastoma Tumor Cells” (J Med Chem, 2019).

In data set [1] the test system is U-87 MG. Description: Cytotoxicity against human U87 cells assessed as reduction in cell viability incubated for 72 hrs by AlamarBlue assay. In kind it is functional, cell-based, U-87MG ATCC. A general note: Resazurin is reduced to fluorescent resorufin, in cell work by metabolically active cells.
Data set [2] in a line: Drug localization in lysosome of human U87 cells at 20 uM incubated for 45 mins by Lysotracker staining-based confocal fluorescence microscopy. The following applies: u-87mg atcc, 0.75 h. In kind it is ADME. In a few lines: (§1)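 U87 cells seeded at 10 000/well in imaging chambers and left overnight. Exposed to 20 μM compound in FluoroBrite DMEM for 45 min at 37 °C, then washed with HBSS. Stained 15 min with LysoTracker (1:10 000) or MitoTracker (1:15 000), plus NucBlue nuclear stain. Imaged live by confocal microscopy at 60×, dye excited at 633 nm. Colocalization scored by Pearson's correlation coefficient.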

Data set [3] in a line: Drug localization in mitochondria of human U87 cells at 20 uM incubated for 45 mins by Mitotracker staining-based confocal fluorescence microscopy. In kind it is ADME. The following applies: u-87mg atcc, 0.75 h. The procedure, abridged: as §1
Data set [4] relates to U-87 MG. In words: Antitumor activity against luciferase and RFP reporter expressing human U87 cells xenografted in Fox1nu mouse assessed as decrease in tumor size at 10 mg/kg, iv administered at day 4 and day 8 post inoculation and six injections weekly measured after 5 weeks by bioluminescence imaging analysis. In kind it is functional, organism-based. To be noted: U-87MG ATCC. On the technique in general: In xenograft studies the graft and the host belong to different species.

The test system of data set [5] is U-87 MG. In words: Antitumor activity against luciferase and RFP reporter expressing human U87 cells xenografted in Fox1nu mouse assessed as decrease in tumor burden at 10 mg/kg, iv administered at day 4 and day 8 post inoculation and six injections weekly measured after 5 weeks by bioluminescence imaging analysis. In kind it is functional, organism-based. To be noted: U-87MG ATCC.

The nature of data set [6]: Toxicity in […] mouse xenografted with luciferase and RFP reporter expressing human U87 cells assessed as effect on body weight at 10 mg/kg, iv administered at day 4 and day 8 post inoculation and six injections weekly measured after 5 weeks. In kind it is organism-based. The following applies: in vivo, 840 h.
Data set [7] in a line: Half life in mouse serum. In kind it is ADME, cell-free.
The subject of data set [8] is U-87 MG. In words: Cytotoxicity against human U87 cells assessed as reduction in cell viability at 0.001 to 10 uM incubated for 72 hrs by AlamarBlue assay. In kind it is functional, cell-based. The following applies: U-87MG ATCC. In a few lines: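 U87 cells, grown in DMEM/F12 with 10% FBS, seeded at 5000/well and left overnight. Compounds added in protein-free hybridoma medium (PFHM II) to final 0.001–10 μM and incubated 72 h at 37 °C. Viability read by AlamarBlue, 2 h, fluorescence Ex/Em 560/590 nm. IC50 taken relative to the lowest concentration beyond which no further cell death occurs.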

Calls of active or inactive are those of the source.

On to `CCCN1/C(=C/C=C2\CCCC(/C=C/C3=[N+](CCC)c4ccccc4C3(C)C)=C2SCCC(=O)Nc2ccn([C@H]3C[C@H](O)[C@@H](CO)O3)c(=O)n2)C(C)(C)c2ccccc21`, for which the IC50 (in general, the concentration that gives 50% inhibition) with U-87 MG [1] is 3400 nM.

For `CC1(C)C(/C=C/C2=C(SCCC(=O)Nc3ccn([C@@H]4O[C@H](CO)[C@@H](O)C4(F)F)c(=O)n3)C(=C/C=C3/N(CCCCS(=O)(=O)O)c4ccccc4C3(C)C)/CCC2)=[N+](CCCCS(=O)(=O)O)c2ccccc21.[Cl-]`, the Drug uptake entry in data set [2] and in data set [3] was “Active” throughout. The IC50 with U-87 MG [1] came out at 20.7 nM.

Take `Nc1ccn([C@@H]2O[C@H](CO)[C@@H](O)C2(F)F)c(=O)n1` [GEMCITABINE]: the result in the data set on U-87 MG [4] was inactive. Also, the result in the data set with U-87 MG [5] was Active. Besides, the Activity entry in data set [6] is recorded as “Non-Toxic”. Moreover, the IC50 with U-87 MG [1] came to 8.2 nM.

With `CC1(C)C(/C=C/C2=C(SCCC(=O)Nc3ccn([C@@H]4O[C@H](CO)[C@@H](O)C4(F)F)c(=O)n3)C(=C/C=C3/N(CCCCCC(=O)O)c4ccccc4C3(C)C)/CCC2)=[N+](CCCCS(=O)(=O)O)c2ccccc21.[Cl-]`, the Drug uptake result in data set [3] is listed as “Not Active”.

As to `CC1(C)C(/C=C/C2=C(Cl)C(=C/C=C3/N(CCCCCC(=O)O)c4ccccc4C3(C)C)/CCC2)=[N+](CCCCCC(=O)O)c2ccccc21.[Cl-]`, the Drug uptake result in data set [2] and in data set [3] was “Active” each time. The half-life (commonly the time needed for the level to fall by half in the phase considered) in data set [7] is 36 min.

Turning to `CC1(C)C(/C=C/C2=C(SCCC(=O)Nc3ccn([C@H]4C[C@H](O)[C@@H](CO)O4)c(=O)n3)C(=C/C=C3/N(CCCCCC(=O)O)c4ccccc4C3(C)C)/CCC2)=[N+](CCCCCC(=O)O)c2ccccc21`, the result in the data set with U-87 MG [8] was Active.
